Measured values: ChEMBL document CHEMBL4513216, “Probing the Open Global Health Chemical Diversity Library for Multistage-Active Starting Points for Next-Generation Antimalarials” (ACS Infect Dis, 2020)

Test: Toxicity liver stage against HepG2, at 10uM
Format: cell-based
Parameters: test concentration 10 uM, cell line HepG2-A16-CD81EGFP
Conditions: human, HepG2-A16-CD81EGFP cells; read-out: INHIBITION
Procedure, shortened: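 Uninfected HepG2-A16-CD81EGFP cells, 3 × 10^3 per well, 1536-well, plated on prespotted compound at 10 μM final, parasite-free screening media added to match infected plates; puromycin 10 μM positive, DMSO 0.5% negative; run in parallel with 48 h PbLuc assay at 37 °C, 5% CO2; viability by CellTiter-Glo luminescence, normalized to controls.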

Structure (SMILES) | cytotoxicity at 10 µM
COCCCn1ccc(NC2CCOCC2)n1 | 3.31%
CC(C)NC(=O)c1ccc2nnc(C3CN(C)CCN3C)n2c1 (stereo unspecified) | -139%
O=C(CCn1cncn1)NCC1CCCC1 | -43.1%
CN1CCN(C(=O)C2CN(Cc3cc4ccccc4o3)CCN2)CC1 (stereo unspecified) | -8.2%
CCOC(=O)[C@]12CCCN(Cc3ccco3)C[C@H]1CN(CCN(C)C)C2 | -17.9%
CN1CCCC1c1cncc(C(=O)NCCN2CCCC2)n1 (stereo unspecified) | 8.6%
CC(C)C[C@H]1CN(c2nc3c(cc2C(N)=O)CCC3)CC[C@@]1(C)O | -4.51%
CCn1c(CNCC2CCCN2c2cccnn2)nc2ccccc21 (stereo unspecified) | -10.2%
Cc1ccc(C)c(Sc2nccn(C)c2=O)c1 | 6.43%
COc1ccc(CNC(Cc2ccsc2)c2ncccc2C)cc1OC (stereo unspecified) | 0.735%
CCn1c(C)nnc1CN(C)C1CCN(CCn2cccn2)C1 (stereo unspecified) | 1.49%
CC(=O)NCc1ccc(C(=O)N2CCCC2c2cnn(C)c2)o1 (stereo unspecified) | -8.67%
CCCc1nc(C)c(CNc2nc(C)nc3oc(C)nc23)s1 | -44.6%
O=C(O)c1ccc(=O)n(CC(c2ccc(Cl)cc2)N2CCOCC2)c1 (stereo unspecified) | 2.91%
O=C1NC2(CCNCC2)CC1c1cccnc1 (stereo unspecified) | 1.77%
COCCN1CCO[C@@H]2CN(Cc3ccccc3OC)C[C@@H]2C1 | -2.48%
CCOC(C)C(=O)NS(=O)(=O)c1cccc2cc(C)cnc12 (stereo unspecified) | -3.14%
COCCN(c1ccncc1)S(=O)(=O)c1cc(C)cc(F)c1 | 7.83%
Cc1cc(Cl)ccc1NCc1cnn(C2CCS(=O)(=O)C2)c1 (stereo unspecified) | 6.51%

Structure (SMILES) | cytotoxicity at 10 µM
COCC(=O)N1CCC2(CC1)C(=O)N(Cc1cccnc1)CCN2C | 0.964%
O=C(Nc1ccc(N2CCCCC2)cn1)C1CCCN1C(=O)C1CC1 (stereo unspecified) | -6.35%
CS(=O)(=O)CCNC(=O)N1CC2(CCCC2)c2ccccc21 | 0.883%
Cc1nc2c(cc1C(=O)Nc1ccccc1Cl)c(=O)n(C)c(=O)n2C | -5.06%
O=C(c1coc(-c2ccccc2)n1)N1CCCC1 | 5.47%
Cc1nccn1C1CCCN(C(=O)COCC2CC2)C1 (stereo unspecified) | -11.7%
FC(F)(F)c1ccc2nc([C@H]3CCN(C4CCCCC4)C3)[nH]c2c1 | -0.668%
CC(CO)NC(=O)c1ccc(NCc2cc(C#N)ccc2F)cc1 (stereo unspecified) | 1.98%
O=C1CC(c2ccncc2)c2c(c(C(=O)O)cn2-c2ccccc2)N1 (stereo unspecified) | -3.7%
CC(CCc1ccccc1)N1CCC(C(=O)NCc2ccccc2)CC1 (stereo unspecified) | 11%
CCN1C(=O)CC(c2cnn(C)c2)C12CCN(C(=O)C1CC=CC1)CC2 (stereo unspecified) | 5.13%
Cn1cc(-c2cc(C(F)(F)F)nn2CCC#N)cn1 | 6.5%
CC(C)n1cnnc1CN(C)C(=O)c1ccccc1-n1cncn1 | -1.49%
CS(=O)(=O)NCC1CCCN(C(=O)c2cccc(F)c2)C1 (stereo unspecified) | -6.93%
O=C(CCN1CCN(c2ccc3nncn3n2)CC1)N1CCCCC1 | -6.73%
Cn1ncnc1-c1ccnc(NCc2ccccn2)n1 | -2.46%
NC(=O)CCC1CCCN(Cc2cnc(N3CCCCC3)nc2)C1 (stereo unspecified) | -11.1%
CN1CCOC(CNC(=O)Cc2ccccc2F)C1 (stereo unspecified) | -3.87%
CC(C)(C)OC(=O)NC1(c2noc(-c3ccco3)n2)CCC1 | -0.657%

Structure (SMILES) | cytotoxicity at 10 µM
CCOc1ncccc1NC(=O)NC1CCN(C(C)=O)CC1 | -6.47%
O=C(c1coc(-c2ccccc2)n1)N1CCS(=O)(=O)CC1 | 11.4%
COc1ccc(C(C)NC(=O)NCCNc2ccccn2)c(OC)c1 (stereo unspecified) | 0.00455%
CC(C)(C)n1ncc2c1NC(=O)CC2c1cccc(F)c1 (stereo unspecified) | -8.81%
COc1ccc(CC(=O)Nc2c(C)nc(N3CCOCC3)nc2C)cc1 | 5.39%
CN1C[C@H]2CCN(C(=O)NC3CCCC3)CC[C@H]2S1(=O)=O | 2.66%
COc1ccc(NC(=O)C(c2cccc(F)c2)N2CCOCC2)cc1 (stereo unspecified) | 2.42%
Cc1cccc(C(=O)NCc2ccccc2)n1 | -4.83%
COCCCN1CCCC1c1noc(C2CC2)n1 (stereo unspecified) | -11.5%
O=C(O)[C@@H]1CN(C(=O)CCc2ccccn2)C[C@H]1c1ccccc1 | 7.96%
O=C(c1nc(=O)[nH]c2ccccc12)N1CCCC(CC2CC2)(C(=O)O)C1 (stereo unspecified) | 6.56%
CN1CCCC1c1ccnc(C(=O)N(C)C2CCCCC2)c1 (stereo unspecified) | -21.5%
CC(C)CC(NC(=O)CN(C)C(=O)c1ccco1)c1cccs1 (stereo unspecified) | -1.24%
Cc1nc2ccccc2nc1CN1CCCCC1Cn1cccn1 (stereo unspecified) | 3.94%
CC(C)(CNC(=O)Nc1nccs1)N1CCOCC1 | -9.47%
Cc1cc(CNCC2CNc3ccnn3C2)no1 (stereo unspecified) | -6.06%
O=C1NC2(CCN(Cc3cccnc3)CC2)CC1c1ccncc1 (stereo unspecified) | 5.33%
CC(=O)N[C@@H]1CN(C(=O)c2ccc[nH]2)C[C@H]1c1ccc(C)o1 | 5.16%
